Experimental data as given in ChEMBL document CHEMBL5113474, “Triazole-substituted phenylboronic acids as tunable lead inhibitors of KPC-2 antibiotic resistance” (Eur J Med Chem, 2022).
In brackets after ≈: the same amount, converted by molar mass.

Key:
Escherichia coli [1] = type: functional, BL21 (DE3); conditions: time 16-18 hrs
physchem = conditions: 0.1 M phosphate buffer, pH 4.3
[2] = Inhibition of bacterial beta-lactamase KPC-2 expressed in Escherichia coli BL21 (DE3) using nitrocefin as substrate assessed as inhibition constant by Cheng-Prusoff equation analysis; parameters: species or system Bacteria
Bacteria = test: Inhibition of bacterial beta-lactamase KPC-2 expressed in Escherichia coli BL21 (DE3) using nitrocefin as substrate at 1 uM by spectrophotometric analysis relative to control
How it was run: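 Purified recombinant KPC-2 tested against the chromogenic β-lactam nitrocefin at 1 µM inhibitor. Hydrolysis was followed as the rise in absorbance at 482 nm (ε482 = 17,400 M-1 cm-1). Activity is expressed as percent inhibition relative to an uninhibited control.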

Escherichia coli [3] = test: microbe, parasite or virus in culture; type: functional; conditions: BL21 (DE3), dose 50 µg/ml, time 16-20 hrs
Escherichia coli [4] = test: Antibacterial activity against Escherichia coli NCTC10418; type: functional
[5] = Cytotoxicity against HEK293 cells assessed as cell viability at 5 to 50 ug/ml incubated for 24 hrs in presence of cefotaxime by MTT assay relative to control; conditions: human, at 5 to 50 µg/mL
[6] = Cytotoxicity against HEK293 cells assessed as cell viability at 5 to 50 ug/ml incubated for 24 hrs by MTT assay relative to control; conditions: human, at 5 to 50 µg/mL
Escherichia coli [7] = test: microbe, parasite or virus in culture; type: functional; conditions: BL21 (DE3), dose 50 µg/ml, time 16-20 hrs; remark: listed apart in the source
Escherichia coli [8] = test: microbe, parasite or virus in culture; type: functional; conditions: BL21 (DE3), dose 5 µg/ml, time 16-20 hrs
Escherichia coli [9] = test: microbe, parasite or virus in culture; type: functional; conditions: BL21 (DE3), dose 5 µg/ml, time 16-20 hrs; remark: listed apart in the source

Ki [2] [nM] | inhibition (Bacteria) [%] | MIC (Escherichia coli [3]) [µg/mL] | MIC (Escherichia coli [4]) [µg/mL] | MIC (Escherichia coli [7]) [µg/mL] | MIC (Escherichia coli [8]) [µg/mL] | MIC (Escherichia coli [9]) [µg/mL] | Structure (SMILES) | inhibition zone (IZ) (Escherichia coli [1]) [mm] | pKa at 100 µM (physchem) | viability at 24 h [5] [%] | viability at 24 h [6] [%]
– | 61 | – | – | – | – | – | OB(O)c1cccc(Cn2cc(-c3ccccn3)nn2)c1 | 25.9 | – | – | –
– | – | – | – | – | – | – | OB(O)c1ccc(-c2ccccc2)cc1 [BIPHENYLBORONIC ACID] | 32.2 | – | – | –
– | 25 | 2 (≈ 7.66 µM) | > 64 | 1 (≈ 3.83 µM) | – | – | CCOC(=O)c1cn(-c2cccc(B(O)O)c2)nn1 | 30 | – | > 80 | > 80
– | – | – | – | – | – | – | OB(O)c1cccc(-c2ccccc2)c1 | 29.7 | – | – | –
– | 10.2 | – | – | – | – | – | O=C(Nc1cccc(B(O)O)c1)c1ccc2sccc2c1 | 26.1 | – | – | –
275 | 45 | – | – | – | – | – | OB(O)c1ccc(Cn2cc(-c3cccs3)nn2)cc1 | 27.5 | – | – | –
166 | 69 | – | – | – | – | – | OB(O)c1cccc(Cn2cc(-c3ccccc3)nn2)c1 | 29.6 | – | > 80 | > 80
38 | 75 | 0.25 (≈ 0.922 µM) | > 64 | 0.12 (≈ 0.443 µM) | 0.25 (≈ 0.922 µM) | 1 (≈ 3.69 µM) | OB(O)c1cccc(-n2cc(-c3ccsc3)nn2)c1 | 29.9 | 8.31 | > 80 | > 80
323 | 55 | – | – | – | – | – | OB(O)c1ccc(Cn2cc(-c3ccccc3)nn2)cc1 | 25.5 | – | > 80 | > 80
– | – | – | – | – | – | – | CCC1CC(=O)CCN1c1ccccc1B(O)O (configuration not stated) | 18.7 | – | – | –
– | – | – | – | – | – | – | O=[N+]([O-])c1cc(NCc2ccccc2)cc(B(O)O)c1 | 20.9 | – | – | –
– | – | – | – | – | – | – | NCc1ccc(F)c(B(O)O)c1 | 19.9 | – | – | –
– | 48 | – | – | – | – | – | OB(O)c1cccc(Cn2cc(Cc3ccccc3)nn2)c1 | 23.6 | – | – | –
32 | 92 | ≤ 0.06 | > 64 | – | ≤ 0.06 | ≤ 0.06 | OB(O)c1cccc(Cn2cc(-c3ccsc3)nn2)c1 | 32 | – | – | –
– | 18 | – | – | – | – | – | OB(O)c1cccc(-n2cc(-c3ccccc3)nn2)c1 | 26.2 | – | – | –
240 | 53 | ≤ 0.06 | > 64 | ≤ 0.06 | ≤ 0.06 | ≤ 0.06 | OB(O)c1cc(Cn2cc(-c3ccsc3)nn2)ccc1F | 29.9 | 10 | – | –
280 | 50 | 0.5 (≈ 1.93 µM) | > 64 | 0.12 (≈ 0.463 µM) | – | – | CC(C)(C)c1cn(Cc2cccc(B(O)O)c2)nn1 | 33.5 | – | – | –
– | – | – | – | – | – | – | COc1ccc(B(O)O)c(-n2cccn2)c1 | 21.7 | – | – | –
480 | 54 | – | – | – | – | – | OB(O)c1cccc(Cn2cc(-c3cccnc3)nn2)c1 | 25.9 | – | > 80 | > 80
440 | 47 | – | – | – | – | – | OB(O)c1cccc(-n2cc(C3CC3)nn2)c1 | 31.5 | – | > 80 | > 80
860 | 7 | – | – | – | – | – | COc1ccc(-c2cn(Cc3cccc(B(O)O)c3)nn2)cc1 | 25.6 | – | > 80 | > 80
800 | 35 | ≤ 0.06 | > 64 | ≤ 0.06 | 0.12 (≈ 0.415 µM) | 1 (≈ 3.46 µM) | OB(O)c1cc(-n2cc(-c3ccsc3)nn2)ccc1F | 39.8 | 7.61 | – | –

Structure (SMILES) | Ki [2] [nM] | inhibition (Bacteria) [%] | MIC (Escherichia coli [3]) [µg/mL] | MIC (Escherichia coli [4]) [µg/mL] | MIC (Escherichia coli [7]) [µg/mL] | MIC (Escherichia coli [8]) [µg/mL] | MIC (Escherichia coli [9]) [µg/mL] | inhibition zone (IZ) (Escherichia coli [1]) [mm] | pKa at 100 µM (physchem) | viability at 24 h [5] [%] | viability at 24 h [6] [%]
[N-]=[N+]=Nc1cc(F)c(F)c(B(O)O)c1 | 27200 | – | – | – | – | – | – | 16.8 | 6.04 | – | –
[N-]=[N+]=NCc1ccc(F)c(B(O)O)c1 | 410 | 40 | ≤ 0.06 | > 64 | ≤ 0.06 | ≤ 0.06 | 0.5 (≈ 2.56 µM) | 29 | 7.22 | – | –
[N-]=[N+]=Nc1cc(B(O)O)c(F)cc1F | 7800 | 0 | 16 (≈ 80.4 µM) | > 64 | 0.12 (≈ 0.603 µM) | ≤ 0.06 | 8 (≈ 40.2 µM) | 23.4 | 6.27 | > 80 | > 80
[N-]=[N+]=NCc1ccc(B(O)O)cc1 | 493 | – | – | – | – | – | – | – | – | > 80 | > 80
